pIC50: −log10 of the molar value.
Columns and labels:
[1] = biological target: Aldo-keto reductase family 1 member B1 (Bos taurus) (UniProt P16116); assay: (§1) Evaluated for inhibition of Aldose reductase 2
How it was run: (§2)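 Calf lens ALR2, partially purified by DE-52 (6.5 mU/mg), at 3.5 mU/mL. Assay at 37 °C with 4.7 mM D,L-glyceraldehyde and 0.11 mM NADPH in 0.25 M sodium phosphate, pH 6.8, with 0.38 M ammonium sulfate. Inhibitor in DMSO (1% final). A340 decrease corrected by a no-substrate blank.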

Bos taurus = species: Bos taurus; assay: Inhibition of Aldehyde reductase 1; design: concentration or dose not given beside the values; conditions: concentration not given here
How it was run: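 Partially purified bovine kidney ALR1 (ammonium sulfate fractionation plus DEAE-52 batch step, 11.3 mU/mg), at 3.5 mU/mL. Assay at 37 °C with 20 mM D-glucuronate and 0.12 mM NADPH in 0.1 M sodium phosphate, pH 7.2. Inhibitor added in DMSO, kept at 1%. NADPH oxidation read at 340 nm against a substrate-free blank. IC50 from the log dose–inhibition curve, duplicates.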

[2] = biological target: Sorbitol dehydrogenase (Ovis aries) (UniProt P07846); assay: Inhibition of sorbitol dehydrogenase from sheep liver (40 U/mg of protein)
Sequence of Sorbitol dehydrogenase (Ovis aries) (P07846 whole entry, looked up): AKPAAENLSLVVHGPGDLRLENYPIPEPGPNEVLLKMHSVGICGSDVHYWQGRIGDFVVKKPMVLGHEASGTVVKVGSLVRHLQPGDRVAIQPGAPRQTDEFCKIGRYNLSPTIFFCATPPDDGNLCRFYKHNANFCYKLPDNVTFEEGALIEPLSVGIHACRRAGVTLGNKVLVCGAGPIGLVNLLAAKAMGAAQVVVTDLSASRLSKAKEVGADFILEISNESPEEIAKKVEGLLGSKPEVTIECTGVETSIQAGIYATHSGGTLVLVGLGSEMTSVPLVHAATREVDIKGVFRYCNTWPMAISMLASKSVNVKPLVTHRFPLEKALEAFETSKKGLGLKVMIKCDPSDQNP

[3] = biological target: T1, Glutathione reductase, mitochondrial (Homo sapiens, UniProt P00390); assay: (§3) Inhibition of glutathione reductase; design: species or system Saccharomyces cerevisiae
T1 sequence (P00390 whole entry): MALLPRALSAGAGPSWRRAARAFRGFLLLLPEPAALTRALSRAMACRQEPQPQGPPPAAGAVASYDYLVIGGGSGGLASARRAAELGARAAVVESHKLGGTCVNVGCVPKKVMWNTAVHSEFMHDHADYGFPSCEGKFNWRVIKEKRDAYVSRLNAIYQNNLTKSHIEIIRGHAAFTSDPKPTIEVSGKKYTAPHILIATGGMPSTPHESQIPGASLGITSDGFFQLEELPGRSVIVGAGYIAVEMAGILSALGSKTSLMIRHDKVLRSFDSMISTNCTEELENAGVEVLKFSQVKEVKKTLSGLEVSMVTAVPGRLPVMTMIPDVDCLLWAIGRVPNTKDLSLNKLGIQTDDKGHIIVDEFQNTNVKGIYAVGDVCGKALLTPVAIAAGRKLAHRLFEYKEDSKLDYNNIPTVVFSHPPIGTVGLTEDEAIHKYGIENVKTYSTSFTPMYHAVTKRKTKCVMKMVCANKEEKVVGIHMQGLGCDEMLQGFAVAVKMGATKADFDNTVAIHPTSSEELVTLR

[4] = biological target: Aldo-keto reductase family 1 member B1 (Bos taurus, UniProt P16116); assay: as §1; how it was run: as §2
[5] = biological target: T2, Glutathione reductase, mitochondrial (Homo sapiens) (UniProt P00390); assay: as §3; conditions: Saccharomyces cerevisiae; concentration not given here
T2 sequence (whole entry): T1 sequence (P00390 whole entry)

[6] = biological target: Sorbitol dehydrogenase (Ovis aries) (UniProt P07846); assay: Inhibition of sorbitol dehydrogenase from sheep liver (40 U/mg of protein); conditions: concentration not given here
[7] = biological target: T2, Glutathione reductase, mitochondrial (Homo sapiens); assay: Inhibition of glutathione reductase at 149 uM; conditions: Saccharomyces cerevisiae
[8] = biological target: T2, Glutathione reductase, mitochondrial (Homo sapiens); assay: Inhibition of glutathione reductase at 138 uM; conditions: Saccharomyces cerevisiae

| Structure (SMILES) | inhibition (Bos taurus) [%] | IC50 [2] | pIC50 [4] | further results |
| --- | --- | --- | --- | --- |
| O=C(O)c1c(O)nnc2c1Cc1ccccc1-2 | 0 | No inhibition |  | inhibition [1]: 5.3%; Inhibition [3]: 12.3% |
| COc1cc2c(cc1OC)-c1nn(CC(=O)O)c(=O)cc1CC2 | 11.3 | No inhibition | 3.94 |  |
| COc1cc2c(cc1OC)-c1nn(CCCC(=O)O)c(=O)cc1CC2 | 10.1 | No inhibition | 5.12 |  |
| O=C(O)c1c2c(n[nH]c1=O)-c1ccccc1CCC2 | 6.8 |  |  | inhibition [1]: 13.2% |
| O=C(O)Cn1nc2c(c(C(=O)O)c1=O)CCc1ccccc1-2 |  | No inhibition | 4.48 | inhibition [5]: 23.7% |
| O=C(O)c1c2c(n[nH]c1=O)-c1ccccc1CC2 |  |  |  | Inhibition [3]: 18.9% |
| Cc1cc(C)c2c(c1)-c1nn(CCC(=O)O)c(=O)cc1CC2 |  | No inhibition | 4.29 |  |
| COc1cc2c(cc1OC)-c1nn(CCC(=O)O)c(=O)cc1CC2 | 8 | No inhibition | 3.79 |  |
| COc1ccc2c(C(=S)N(C)CC(=O)O)cccc2c1C(F)(F)F [TOLRESTAT] |  |  |  | inhibition [6]: 16.4% |
| O=C(O)Cn1nc2c(c(C(=O)O)c1=O)Cc1ccccc1-2 |  | No inhibition |  | inhibition [5]: 22.3%; inhibition [1]: 32.4% |
| O=C(O)CCn1nc2c(cc1=O)CCc1ccccc1-2 | 32.7 | No inhibition | 3.88 |  |
| O=C(O)CCCn1nc2c(cc1=O)CCc1ccccc1-2 |  | No inhibition | 4.94 |  |
| COc1cc2c(cc1OC)-c1nn(CC(=O)O)c(=O)cc1C2 | 44.1 | No inhibition | 4.58 | inhibition [7]: 11.2% |
| O=C(O)Cn1nc2c(cc1=O)CCc1ccccc1-2 |  | No inhibition | 4.90 | inhibition [8]: 4.2% |
| Cc1cc(C)c2c(c1)-c1nn(CC(=O)O)c(=O)cc1CC2 |  | No inhibition | 5.19 |  |
| O=C(O)c1c(O)nnc2c1CCc1ccccc1-2 | 8.3 | No inhibition |  | inhibition [1]: 9.9% |
| O=C1NC(=O)[C@@]2(CCOc3ccc(F)cc32)N1 [SORBINIL] |  | No inhibition |  |  |
| O=C(O)Cn1nc2c(cc1=O)Cc1ccccc1-2 |  | No inhibition |  | inhibition [5]: 9.4%; inhibition [1]: 35.8% |
| O=C(O)Cn1nc2c(cc1=O)CCCc1ccccc1-2 | 15.1 | No inhibition | 4.12 |  |
| Cc1cc(C)c2c(c1)C1=NN(CC(=O)O)C(=O)CC1CC2 (stereo unspecified) | 21.8 |  | 4.20 |  |
| O=C(O)Cn1nc2c(c(C(=O)O)c1=O)CCCc1ccccc1-2 | 10.3 |  |  | inhibition [1]: 12.1% |
| Cc1cc(C)c2c(c1)-c1nn(CCCC(=O)O)c(=O)cc1CC2 | 22.1 | No inhibition | 4.76 |  |

Reference: ChEMBL document CHEMBL1129380, “Synthesis, activity, and molecular modeling of a new series of tricyclic pyridazinones as selective aldose reductase inhibitors” (J Med Chem, 1996)
